Square brackets hold non-standard residues; d marks the D form. Peptide text beside a SMILES is read from it. Tic = O=C(O)[C@@H]1Cc2ccccc2CN1
Legend:
[1] = Antiplatelet activity against pig platelet assessed as inhibition of PAF-induced platelet aggregation by spectrophotometry; assay type: functional, cell-based; conditions: Sus scrofa
Method in brief: (§1)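 Pig blood (six pigs) spun 1000 rpm 10 min for PRP, then 1500 rpm 10 min for PPP; PRP adjusted to 2×10^8 platelets/mL with autologous PPP. Compound (final 100 µM to 1 nM, diluted in NS from DMSO/NS stock) or NS added, then inducer at final PAF 0.1 µM, ADP 10 µM, AA 350 µM or thrombin 0.1 U/mL.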

[2] = Antiplatelet activity against pig platelet assessed as inhibition of thrombin-induced platelet aggregation by spectrophotometry; assay type: functional, cell-based; conditions: Sus scrofa; method in brief: as §1
Rattus norvegicus [3] = assay: Antithrombotic activity in Wistar rat assessed as thrombus weight at 15 umol/kg, iv (reference value: 28.54 +/- 2.62 mg); assay type: functional
[4] = Antiplatelet activity against pig platelet assessed as inhibition of ADP-induced platelet aggregation by spectrophotometry; assay type: functional, cell-based; conditions: Sus scrofa; method in brief: as §1
[5] = Antiplatelet activity against pig platelet assessed as inhibition of arachidonic acid-induced platelet aggregation by spectrophotometry; assay type: functional, cell-based; conditions: Sus scrofa; method in brief: as §1
[6] = Antiplatelet activity against pig platelet assessed as inhibition of arachidonic acid-induced platelet aggregation at 10 uM by spectrophotometry; assay type: functional; conditions: Sus scrofa; method in brief: as §1
Aorta = assay: Inhibition of noradrenaline-induced contraction in Wistar rat thoracic aortic ring assessed as vasorelaxant activity at 300 uM treated after noradrenaline challenge; assay type: functional; parameters: scale not given: the % may be the effect or the level left
Method in brief: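 Male Wistar rats, 250–300 g, were decapitated and aortic strips were mounted in 37 °C Krebs solution (pH 7.4) gassed with 95% O2/5% CO2, connected to a tension transducer. Strips were contracted with 59 µM noradrenaline, washed, stabilised 30 min, then re-contracted with 59 µM noradrenaline. At peak contraction, compound in ethanol or ethanol alone was added and relaxation was recorded.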

Rattus norvegicus [7] = assay: Antithrombotic activity in Wistar rat assessed as thrombus weight at 15 umol/kg, iv (reference value: 25.99 +/- 2.41 mg); assay type: functional
[8] = Antiplatelet activity against pig platelet assessed as inhibition of thrombin-induced platelet aggregation at 10 uM by spectrophotometry; assay type: functional; conditions: Sus scrofa; method in brief: as §1
[9] = Antiplatelet activity against pig platelet assessed as inhibition of ADP-induced platelet aggregation at 10 uM by spectrophotometry; assay type: functional; conditions: Sus scrofa; method in brief: as §1
[10] = Antiplatelet activity against pig platelet assessed as inhibition of PAF-induced platelet aggregation at 10 uM by spectrophotometry; assay type: functional; conditions: Sus scrofa; method in brief: as §1
Rattus norvegicus [11] = assay: Antithrombotic activity in Wistar rat assessed as thrombus weight at 10 nmol/kg, iv (reference value: 24.09 +/- 2.33 mg); assay type: functional

## O=C(O)[C@H](Cc1cc2ccccc2[nH]1)NC(=O)[C@@H]1Cc2ccccc2CN1
[1]
  IC50: 668 nM
[2]
  IC50: 234 nM
Rattus norvegicus [3]
  Activity: 21.3 mg
[4]
  IC50: 120 nM
[5]
  IC50: 374 nM

## COC(=O)[C@H](C(C)C)N1C(=O)[C@@H]2Cc3ccccc3CN2C1(C)C
[6]
  inhibition at 10 µM: 32.4%
Aorta
  Activity: 54.99%
Rattus norvegicus [7]
  Activity: 15.66 mg
[8]
  inhibition at 10 µM: 30.9%
[9]
  inhibition at 10 µM: 35%
[10]
  inhibition at 10 µM: 34.6%

## CC1(C)N2Cc3ccccc3C[C@H]2C(=O)N1[C@@H](CCCNC(=N)N)C(=O)O
[1]
  IC50: 486 nM
[2]
  IC50: 567 nM
Aorta
  Activity: 32.58%
Rattus norvegicus [11]
  Activity: 13.01 mg
[4]
  IC50: 159 nM
[5]
  IC50: 271 nM

## COC(=O)[C@H](CCSC)N1C(=O)[C@@H]2Cc3ccccc3CN2C1(C)C
[6]
  inhibition at 10 µM: 30.1%
Aorta
  Activity: 43.06%
Rattus norvegicus [7]
  Activity: 20.11 mg
[8]
  inhibition at 10 µM: 36.8%
[9]
  inhibition at 10 µM: 34%
[10]
  inhibition at 10 µM: 31.9%

## CC1(C)N2Cc3ccccc3C[C@H]2C(=O)N1[C@@H](CCC(N)=O)C(=O)O
[1]
  IC50: 541 nM
[2]
  IC50: 629 nM
Aorta
  Activity: 12.24%
Rattus norvegicus [11]
  Activity: 14.39 mg
[4]
  IC50: 182 nM
[5]
  IC50: 302 nM

## N=C(N)NCCC[C@H](NC(=O)[C@@H]1Cc2ccccc2CN1)C(=O)O (H-[Tic]-Arg-OH)
Rattus norvegicus [3]
  Activity: 18.73 mg

## CSCC[C@H](NC(=O)[C@@H]1Cc2ccccc2CN1)C(=O)O (H-[Tic]-Met-OH)
Rattus norvegicus [3]
  Activity: 21.74 mg

## C[C@@H](C(=O)O)N1C(=O)[C@@H]2Cc3ccccc3CN2C1(C)C
[1]
  IC50: 576 nM
[2]
  IC50: 677 nM
Aorta
  Activity: 8.41%
Rattus norvegicus [11]
  Activity: 15.45 mg
[4]
  IC50: 200 nM
[5]
  IC50: 324 nM

## COC(=O)[C@H](C)N1C(=O)[C@@H]2Cc3ccccc3CN2C1(C)C
[6]
  inhibition at 10 µM: 40.5%
Aorta
  Activity: 34.1%
Rattus norvegicus [7]
  Activity: 22.51 mg
[8]
  inhibition at 10 µM: 11.7%
[9]
  inhibition at 10 µM: 10.2%
[10]
  inhibition at 10 µM: 46.3%

## O=C(O)CNC(=O)[C@@H]1Cc2ccccc2CN1 (H-[Tic]-Gly-OH)
Rattus norvegicus [3]
  Activity: 20.24 mg

## CC1(C)N2Cc3ccccc3C[C@H]2C(=O)N1[C@@H](CC(=O)O)C(=O)O
[1]
  IC50: 801 nM
[2]
  IC50: 932 nM
Aorta
  Activity: 2.89%
Rattus norvegicus [11]
  Activity: 21.41 mg
[4]
  IC50: 294 nM
[5]
  IC50: 447 nM

## O=C(O)CC[C@H](NC(=O)[C@@H]1Cc2ccccc2CN1)C(=O)O (H-[Tic]-Glu-OH)
Rattus norvegicus [3]
  Activity: 19.69 mg

## O=C(O)[C@H](Cc1c[nH]cn1)NC(=O)[C@@H]1Cc2ccccc2CN1 (H-[Tic]-His-OH)
Rattus norvegicus [3]
  Activity: 20.86 mg

## COC(=O)C[C@@H](C(=O)OC)N1C(=O)[C@@H]2Cc3ccccc3CN2C1(C)C
[6]
  inhibition at 10 µM: 57.7%
Aorta
  Activity: 64.09%
Rattus norvegicus [7]
  Activity: 18.2 mg
[8]
  inhibition at 10 µM: 60.1%
[9]
  inhibition at 10 µM: 24.6%
[10]
  inhibition at 10 µM: 18.6%

## CC(C)[C@@H](C(=O)O)N1C(=O)[C@@H]2Cc3ccccc3CN2C1(C)C
[1]
  IC50: 525 nM
[2]
  IC50: 610 nM
Aorta
  Activity: 16%
Rattus norvegicus [11]
  Activity: 14.01 mg
[4]
  IC50: 175 nM
[5]
  IC50: 292 nM

## O=C(O)[C@H](Cc1ccccc1)NC(=O)[C@@H]1Cc2ccccc2CN1 (H-[Tic]-Phe-OH)
Rattus norvegicus [3]
  Activity: 19.11 mg

## C[C@H](NC(=O)[C@@H]1Cc2ccccc2CN1)C(=O)O (H-[Tic]-Ala-OH)
Rattus norvegicus [3]
  Activity: 21.4 mg

## NC(=O)CC[C@H](NC(=O)[C@@H]1Cc2ccccc2CN1)C(=O)O (H-[Tic]-Gln-OH)
Rattus norvegicus [3]
  Activity: 22.08 mg

## CC1(C)N2Cc3ccccc3C[C@H]2C(=O)N1[C@@H](Cc1ccccc1)C(=O)O
[1]
  IC50: 496 nM
[2]
  IC50: 578 nM
Aorta
  Activity: 26.61%
Rattus norvegicus [11]
  Activity: 13.27 mg
[4]
  IC50: 163 nM
[5]
  IC50: 277 nM

## O=C(O)[C@H](CO)NC(=O)[C@@H]1Cc2ccccc2CN1 (H-[Tic]-Ser-OH)
Rattus norvegicus [3]
  Activity: 23.58 mg

## COC(=O)CN1C(=O)[C@@H]2Cc3ccccc3CN2C1(C)C
[6]
  inhibition at 10 µM: 58.9%
Aorta
  Activity: 75.35%
Rattus norvegicus [7]
  Activity: 15.21 mg
[8]
  inhibition at 10 µM: 10.9%
[9]
  inhibition at 10 µM: 66.1%
[10]
  inhibition at 10 µM: 44.5%

Source: ChEMBL document CHEMBL1641479, “2-Substituted (S)-2-(3,3-dimethyl-1-oxo-10,10a-dihydroimidazo[1,5-b]isoquinolin-2(1H,3H,5H)-yl)acetic acids: Conformational prediction, synthesis, anti-thrombotic and vasodilative evaluation” (Bioorg Med Chem, 2011)
